Measurements as given in paper PMC5198968 (Cancer Science, 2016).
Where “and” joins values, the source holds several entries; their conditions need not be identical. Equal entries are not always repeated. Entries after “also recorded” stand apart in the source; their conditions may differ.

System: Japanese patients with advanced hepatocellular carcinoma
Test: Adverse events
Format: in vivo, human
Method in brief: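 Oral test compound given twice daily, continuously, in 28-day cycles until progression or unacceptable AEs. Group I had mild liver impairment (Child–Pugh 5–6) and group II moderate impairment (Child–Pugh 7 or raised AST/ALT). AEs were recorded over the observation period and graded by CTCAE v3.0. The treated set was every patient receiving at least one dose, and analyses were descriptive.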

[1] = Group I (mild liver impairment), 150 mg b.i.d., n = 4
[2] = Group I (mild liver impairment), 200 mg b.i.d., n = 12
[3] = Group I (mild liver impairment), all patients, n = 16
[4] = Group I (mild liver impairment), n = 16, all grades
[5] = Group I (mild liver impairment), n = 16, grade ≥3
[6] = Group II (moderate liver impairment), 100 mg b.i.d., n = 3
[7] = Group II (moderate liver impairment), 150 mg b.i.d., n = 4
[8] = Group II (moderate liver impairment), 200 mg b.i.d., n = 7
[9] = Group II (moderate liver impairment), all patients, n = 14
[10] = Group II (moderate liver impairment), n = 14, all grades
[11] = Group II (moderate liver impairment), n = 14, grade ≥3

With COC(=O)c1ccc2c(c1)NC(=O)/C2=C(\Nc1ccc(N(C)C(=O)CN2CCN(C)CC2)cc1)c1ccccc1 [nintedanib] the “AEs leading to nintedanib discontinuation” value [1] was 0 (0.0) n (%), the “AEs leading to nintedanib dose reduction” value [1] was 0 (0.0) n (%) and the “Any AE” value [1] was 4 (100.0) n (%). For the same compound, the “Investigator-defined drug-related AE” value [1] was 3 (75.0) n (%), the “Other significant AEs (leading to dose reduction or permanent discontinuation of nintedanib)” value [1] was 0 (0.0) n (%) and the “Serious AEs” value [1] was 0 (0.0) n (%). The “Serious AEs: Fatal” value [1] was 0 (0.0) n (%), the “Serious AEs: Immediately life-threatening” value [1] was 0 (0.0) n (%) and the “Serious AEs: Prolonged hospitalization” value [1] was 0 (0.0) n (%). The “Serious AEs: Required hospitalization” value [1] was 0 (0.0) n (%), the “AEs leading to nintedanib discontinuation” value [2] was 0 (0.0) n (%) and the “AEs leading to nintedanib dose reduction” value [2] was 5 (41.7) n (%). The “Any AE” value [2] was 12 (100.0) n (%), the “Investigator-defined drug-related AE” value [2] was 11 (91.7) n (%) and the “Other significant AEs (leading to dose reduction or permanent discontinuation of nintedanib)” value [2] was 5 (41.7) n (%). The “Serious AEs” value [2] was 4 (33.3) n (%), the “Serious AEs: Fatal” value [2] was 0 (0.0) n (%) and the “Serious AEs: Immediately life-threatening” value [2] was 0 (0.0) n (%). The “Serious AEs: Prolonged hospitalization” value [2] was 0 (0.0) n (%), the “Serious AEs: Required hospitalization” value [2] was 4 (33.3) n (%) and the “AEs leading to nintedanib discontinuation” value [3] was 0 (0.0) n (%). For the same compound, the “AEs leading to nintedanib dose reduction” value [3] was 5 (31.3) n (%), the “Any AE” value [3] was 16 (100.0) n (%) and the “Investigator-defined drug-related AE” value [3] was 14 (87.5) n (%). For the same compound, the “Other significant AEs (leading to dose reduction or permanent discontinuation of nintedanib)” value [3] was 5 (31.3) n (%), the “Serious AEs” value [3] was 4 (25.0) n (%) and the “Serious AEs: Fatal” value [3] was 0 (0.0) n (%). For the same compound, the “Serious AEs: Immediately life-threatening” value [3] was 0 (0.0) n (%), the “Serious AEs: Prolonged hospitalization” value [3] was 0 (0.0) n (%) and the “Serious AEs: Required hospitalization” value [3] was 4 (25.0) n (%). The Abdominal pain [4] was 4 (25.0), the “Any AE” value [4] was 16 (100) and the Ascites [4] was 1 (6.3). For the same compound, the Decreased appetite [4] was 6 (37.5), the Decreased platelet count [4] was 2 (12.5) and the Diarrhea [4] was 8 (50.0). For the same compound, the Fatigue [4] was 3 (18.8), the Hyperuricemia [4] was 1 (6.3) and the Hypoalbuminemia [4] was 2 (12.5). For the same compound, the “Increased ALT” value [4] was 1 (6.3), the “Increased AST” value [4] was 4 (25.0) and the Increased blood bilirubin [4] was 1 (6.3). For the same compound, the Malaise [4] was 4 (25.0), the Malignant neoplasm progression [4] was 1 (6.3) and the Nausea [4] was 7 (43.8). The Neutropenia [4] was 2 (12.5), the Pyrexia [4] was 2 (12.5) and the Vomiting [4] was 6 (37.5). The Abdominal pain [5] was 0 (0.0), the “Any AE” value [5] was 7 (43.8) and the Ascites [5] was 0 (0.0). For the same compound, the Decreased appetite [5] was 0 (0.0), the Decreased platelet count [5] was 2 (12.5) and the Diarrhea [5] was 1 (6.3). The Fatigue [5] was 1 (6.3), the Hyperuricemia [5] was 0 (0.0) and the Hypoalbuminemia [5] was 0 (0.0). For the same compound, the “Increased ALT” value [5] was 0 (0.0), the “Increased AST” value [5] was 0 (0.0) and the Increased blood bilirubin [5] was 0 (0.0). For the same compound, the Malaise [5] was 0 (0.0), the Malignant neoplasm progression [5] was 0 (0.0) and the Nausea [5] was 0 (0.0). The Neutropenia [5] was 0 (0.0), the Pyrexia [5] was 0 (0.0) and the Vomiting [5] was 0 (0.0). The “AEs leading to nintedanib discontinuation” value [6] was 0 (0.0) n (%), the “AEs leading to nintedanib dose reduction” value [6] was 1 (33.3) n (%) and the “Any AE” value [6] was 3 (100.0) n (%). The “Investigator-defined drug-related AE” value [6] was 3 (100.0) n (%), the “Other significant AEs (leading to dose reduction or permanent discontinuation of nintedanib)” value [6] was 1 (33.3) n (%) and the “Serious AEs” value [6] was 1 (33.3) n (%). For the same compound, the “Serious AEs: Fatal” value [6] was 0 (0.0) n (%), the “Serious AEs: Immediately life-threatening” value [6] was 0 (0.0) n (%) and the “Serious AEs: Prolonged hospitalization” value [6] was 0 (0.0) n (%). The “Serious AEs: Required hospitalization” value [6] was 1 (33.3) n (%), the “AEs leading to nintedanib discontinuation” value [7] was 0 (0.0) n (%) and the “AEs leading to nintedanib dose reduction” value [7] was 1 (25.0) n (%). For the same compound, the “Any AE” value [7] was 4 (100.0) n (%), the “Investigator-defined drug-related AE” value [7] was 4 (100.0) n (%) and the “Other significant AEs (leading to dose reduction or permanent discontinuation of nintedanib)” value [7] was 1 (25.0) n (%). For the same compound, the “Serious AEs” value [7] was 2 (50.0) n (%), the “Serious AEs: Fatal” value [7] was 1 (25.0) n (%) and the “Serious AEs: Immediately life-threatening” value [7] was 0 (0.0) n (%). For the same compound, the “Serious AEs: Prolonged hospitalization” value [7] was 0 (0.0) n (%), the “Serious AEs: Required hospitalization” value [7] was 2 (50.0) n (%) and the “AEs leading to nintedanib discontinuation” value [8] was 0 (0.0) n (%). The “AEs leading to nintedanib dose reduction” value [8] was 1 (14.3) n (%), the “Any AE” value [8] was 7 (100.0) n (%) and the “Investigator-defined drug-related AE” value [8] was 5 (71.4) n (%). For the same compound, the “Other significant AEs (leading to dose reduction or permanent discontinuation of nintedanib)” value [8] was 1 (14.3) n (%), the “Serious AEs” value [8] was 3 (42.9) n (%) and the “Serious AEs: Fatal” value [8] was 1 (14.3) n (%). For the same compound, the “Serious AEs: Immediately life-threatening” value [8] was 1 (14.3) n (%), the “Serious AEs: Prolonged hospitalization” value [8] was 1 (14.3) n (%) and the “Serious AEs: Required hospitalization” value [8] was 3 (42.9) n (%). The “AEs leading to nintedanib discontinuation” value [9] was 0 (0.0) n (%), the “AEs leading to nintedanib dose reduction” value [9] was 3 (21.4) n (%) and the “Any AE” value [9] was 14 (100.0) n (%). For the same compound, the “Investigator-defined drug-related AE” value [9] was 12 (85.7) n (%), the “Other significant AEs (leading to dose reduction or permanent discontinuation of nintedanib)” value [9] was 3 (21.4) n (%) and the “Serious AEs” value [9] was 6 (42.9) n (%). The “Serious AEs: Fatal” value [9] was 2 (14.3) n (%), the “Serious AEs: Immediately life-threatening” value [9] was 1 (7.1) n (%) and the “Serious AEs: Prolonged hospitalization” value [9] was 1 (7.1) n (%). The “Serious AEs: Required hospitalization” value [9] was 6 (42.9) n (%), the “Abdominal pain (upper abdominal pain for group II)” value [10] was 2 (14.3) and the “Any AE” value [10] was 14 (100). For the same compound, the Ascites [10] was 7 (50.0), the Decreased appetite [10] was 7 (50.0) and the Decreased platelet count [10] was 1 (7.1). The Diarrhea [10] was 6 (42.9), the Fatigue [10] was 5 (35.7) and the Hyperuricemia [10] was 3 (21.4). The Hypoalbuminemia [10] was 6 (42.9), the “Increased ALT” value [10] was 4 (28.6) and the “Increased AST” value [10] was 5 (35.7). For the same compound, the Increased blood bilirubin [10] was 4 (28.6), the Lymphopenia [10] was 2 (14.3) and the Malaise [10] was 3 (21.4). The Malignant neoplasm progression [10] was 4 (28.6), the Nausea [10] was 5 (35.7) and the Neutropenia [10] was 3 (21.4). The Pyrexia [10] was 4 (28.6), the Vomiting [10] was 3 (21.4) and the “Abdominal pain (upper abdominal pain for group II)” value [11] was 0 (0.0). The “Any AE” value [11] was 11 (78.6), the Ascites [11] was 1 (7.1) and the Decreased appetite [11] was 0 (0.0). The Decreased platelet count [11] was 0 (0.0), the Diarrhea [11] was 0 (0.0) and the Fatigue [11] was 0 (0.0). The Hyperuricemia [11] was 2 (14.3), the Hypoalbuminemia [11] was 1 (7.1) and the “Increased ALT” value [11] was 2 (14.3). For the same compound, the “Increased AST” value [11] was 3 (21.4), the Increased blood bilirubin [11] was 0 (0.0) and the Lymphopenia [11] was 2 (14.3). For the same compound, the Malaise [11] was 0 (0.0), the Malignant neoplasm progression [11] was 2 (14.3) and the Nausea [11] was 0 (0.0). The Neutropenia [11] was 2 (14.3), the Pyrexia [11] was 0 (0.0) and the Vomiting [11] was 0 (0.0). The “Discontinuation of nintedanib due to AEs” value (both groups) was “No patients discontinued nintedanib due to adverse events; also recorded: No patients discontinued nintedanib due to AEs”, the “Drug-related fatal AEs” value (both groups) was “No drug‐related fatal AEs were reported” and the “Hypertension at grade ≥3” value (both groups) was “not reported by any patients”. For the same compound, the “Ascites, any grade” value (group I) was 6.3%, the “Bleeding, incidence” value (group I) was 12.5% and the “Decreased appetite, any grade” value (group I) was 37.5%. The “Diarrhea, any grade” value (group I) was 50.0%, the “Fatigue, any grade” value (group I) was 18.8% and the Hand-foot skin reaction (group I) was “one patient in group I”. The “Hypertension, incidence” value (group I) was 12.5%, the “Hypoalbuminemia, any grade” value (group I) was 12.5% and the “Increased AST, any grade” value (group I) was 25.0%. The “Nausea, any grade” value (group I) was 43.8%, the “Serious AEs considered drug-related by the investigator” value (group I) was “grade 3 immune thrombocytopenic purpura and grade 3 hyponatremia” and the “Thromboembolic events at grade ≥3” value (group I) was “no patients in group I”. For the same compound, the “Thromboembolic events, incidence” value (group I) was 0.0%, the “Vomiting, any grade” value (group I) was 37.5% and the “Patients with dose reduction of nintedanib due to AEs” value (group I (five patients, all on 200 mg)) was 31% and 31.3%. For the same compound, the “Patients with serious AEs (all requiring hospitalization)” value (group I (four patients)) was 25.0%, the “Patients with adverse events at grade ≥3” value (group I (seven patients)) was 43.8% and the “Ascites, any grade” value (group II) was 50.0%. For the same compound, the “Bleeding at grade ≥3” value (group II) was “no patients in group II”, the “Bleeding, incidence” value (group II) was 14.3% and the “Decreased appetite, any grade” value (group II) was 50.0%. For the same compound, the “Diarrhea, any grade” value (group II) was 42.9%, the “Fatigue, any grade” value (group II) was 35.7% and the Hand-foot skin reaction (group II) was “no patients in group II”. For the same compound, the “Hypertension, incidence” value (group II) was 21.4%, the “Hypoalbuminemia, any grade” value (group II) was 42.9% and the “Increased AST, any grade” value (group II) was 35.7%. The “Nausea, any grade” value (group II) was 35.7%, the “Serious AEs considered drug-related by the investigator” value (group II) was “grade 2 gastroenteritis, grade 3 drug‐induced liver injury, and grade 2 pyrexia” and the “Thromboembolic events, incidence” value (group II) was 7.1%. The “Vomiting, any grade” value (group II) was 21.4%, the “Patients with adverse events at grade ≥3” value (group II (11 patients)) was 78.6% and the “Thromboembolic events at grade ≥3” value (group II (one patient)) was 7.1%. The “Patients with serious AEs (all requiring hospitalization)” value (group II (six patients)) was 42.9% and the “Patients with dose reduction of nintedanib due to AEs” value (group II (three patients, one from each dose)) was 21% and 21.4%.
